The source of these data is ChEMBL document CHEMBL1158389, “Highly twisted adamantyl arotinoids: synthesis, antiproliferative effects and RXR transactivation profiles” (Eur J Med Chem, 2009).

The target in experiment [1] is T1, Retinoic acid receptor RXR-alpha (Mus musculus) (UniProt P28700).
T1 sequence (whole entry): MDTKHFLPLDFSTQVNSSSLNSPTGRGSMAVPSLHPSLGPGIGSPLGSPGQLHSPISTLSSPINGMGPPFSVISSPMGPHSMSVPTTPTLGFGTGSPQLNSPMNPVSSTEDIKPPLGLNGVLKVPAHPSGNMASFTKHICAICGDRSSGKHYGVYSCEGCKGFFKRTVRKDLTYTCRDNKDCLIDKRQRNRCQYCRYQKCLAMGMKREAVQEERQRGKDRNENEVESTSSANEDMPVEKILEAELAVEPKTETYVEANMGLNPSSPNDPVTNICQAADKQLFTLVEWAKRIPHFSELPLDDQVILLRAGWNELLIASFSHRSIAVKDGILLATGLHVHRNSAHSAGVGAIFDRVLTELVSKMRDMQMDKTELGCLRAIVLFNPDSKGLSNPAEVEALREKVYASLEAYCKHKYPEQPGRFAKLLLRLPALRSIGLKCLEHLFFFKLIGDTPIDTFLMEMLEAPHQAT
Put plainly: Transactivation of Gal4-LBD fused mouse RXRalpha (218 to 467) transfected in african green monkey CV1 cells assessed as luciferase activity at 2 uM after 6 hrs by Dual-light chemiluminescent assay relative to 9-cis-retinoic acid. Type of experiment: cell-based. The conditions noted are these: CV-1. In a few lines: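 Transfected CV-1 cells carried Gal4-LBD constructs: hRARα 156–462, hRARβ 169–448, hRARγ 178–454 or mRXRα 218–467. Transfection used 10 ng Gal4-LBD, 100 ng UAS-luciferase and 25 ng β-gal vector. After 16 h the medium was changed to 5% charcoal-treated FBS. Cells were stimulated with 2 μM analog for 6 h (RARα, RARβ, RXRα) or 20 h (RARγ). Reference agonists were 1 μM atRA (RARα) and 1 μM 9cRA (RXRα). Luciferase and β-galactosidase were read by chemiluminescence.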

Experiment [2] concerns Jurkat. Put plainly: Antiproliferative activity against human Jurkat T cells at 2 uM after 48 hrs by MTT assay. In kind it is functional, cell-based. Put shortly: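 Jurkat T cells were resuspended at 10^5 cells/mL in RPMI with 0.5% FBS (10,000/well) and seeded immediately before dosing at 62.5 nM–2 μM for two days. Viability was read by MTT (4 h, 37 °C), formazan dissolved in 10% SDS/10 mM HCl, A595 with cell-free background subtracted. Values are relative to DMSO controls (≤0.1% v/v); at least two experiments in triplicate.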
(In general: Tetrazolium assays rely on reduction of a dye to a coloured formazan, in cell work by metabolically active cells.)

Activity calls are given as the source filed them. The rule behind the calls is not given here.

`COCCOCOc1cc(C)c(-c2ccc3cc(C(=O)O)ccc3c2Cl)cc1C12CC3CC(CC(C3)C1)C2`: the Activity in experiment [1] was determined as 45%.

`COCCOCOc1cc(C)c(-c2ccc(CC(=O)O)cc2Cl)cc1C12CC3CC(CC(C3)C1)C2`: the outcome in experiment [2] was Active.
